Results: ChEMBL document CHEMBL2440032, “Synthesis of sterically encumbered 11β-aminoprogesterone derivatives and evaluation as 11β-hydroxysteroid dehydrogenase inhibitors and mineralocorticoid receptor antagonists” (Bioorg Med Chem, 2013)
The source made the active and inactive calls. The calls are words filed in the database; no cut-off is given here.

Tests used:
[1] = biological target: T1, Mineralocorticoid receptor (Homo sapiens, UniProt P08235); test: Transactivation of wild-type human recombinant mineralocorticoid receptor expressed in COS7 cells after 24 hrs by luciferase reporter gene assay; format: cell-based, COS-7
T1 sequence (P08235 whole entry): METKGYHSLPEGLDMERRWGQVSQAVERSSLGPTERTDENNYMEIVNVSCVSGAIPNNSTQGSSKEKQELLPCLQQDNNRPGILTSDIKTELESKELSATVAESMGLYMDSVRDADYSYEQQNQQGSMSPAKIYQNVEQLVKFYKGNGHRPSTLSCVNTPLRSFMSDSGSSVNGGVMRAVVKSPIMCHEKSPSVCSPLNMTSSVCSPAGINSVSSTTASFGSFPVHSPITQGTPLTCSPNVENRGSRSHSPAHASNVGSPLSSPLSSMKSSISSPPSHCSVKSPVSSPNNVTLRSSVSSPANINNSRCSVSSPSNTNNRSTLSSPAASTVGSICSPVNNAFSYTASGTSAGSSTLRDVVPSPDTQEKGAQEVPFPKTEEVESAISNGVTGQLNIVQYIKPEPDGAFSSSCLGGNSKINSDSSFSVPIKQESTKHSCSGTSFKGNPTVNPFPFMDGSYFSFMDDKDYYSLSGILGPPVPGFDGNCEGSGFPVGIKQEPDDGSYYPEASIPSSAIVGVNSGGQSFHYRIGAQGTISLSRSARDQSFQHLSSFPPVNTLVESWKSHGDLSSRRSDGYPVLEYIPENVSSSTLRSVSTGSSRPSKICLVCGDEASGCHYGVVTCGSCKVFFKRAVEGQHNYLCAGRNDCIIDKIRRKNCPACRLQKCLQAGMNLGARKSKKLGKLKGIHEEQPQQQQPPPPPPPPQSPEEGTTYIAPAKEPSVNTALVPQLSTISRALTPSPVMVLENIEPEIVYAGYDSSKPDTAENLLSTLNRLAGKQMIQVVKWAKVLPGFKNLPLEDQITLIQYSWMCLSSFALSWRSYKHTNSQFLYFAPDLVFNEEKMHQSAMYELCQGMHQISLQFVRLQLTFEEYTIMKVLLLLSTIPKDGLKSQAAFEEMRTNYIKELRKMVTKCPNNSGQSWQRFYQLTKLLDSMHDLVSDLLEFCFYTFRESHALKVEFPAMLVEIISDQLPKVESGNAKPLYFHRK

[2] = biological target: T2, Mineralocorticoid receptor (Homo sapiens) (UniProt P08235); test: (§1) Antagonist activity at human recombinant mineralocorticoid receptor expressed in HEK-293 cells after 24 hrs assessed as inhibition of aldosterone-induced receptor activity by […]; format: cell-based; details: HEK293
T2 sequence (whole entry): T1 sequence (P08235 whole entry)
Outline: (§2)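 HEK-293 cells, 150,000 per well, plated for 24 h, then calcium-phosphate transfected with pMMTV-lacZ β-galactosidase reporter, pCMV-LUC luciferase control and human MR plasmid. Cells were washed with charcoal-treated DMEM containing 10% FBS, then exposed to a range of compound concentrations with or without 10 nM aldosterone. Readout was β-galactosidase normalized to luciferase, relative to vehicle. Three independent experiments.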

[3] = biological target: T1, Mineralocorticoid receptor; test: (§3) Transactivation of human recombinant mineralocorticoid receptor expressed in HEK-293 cells after 24 hrs […]; format: cell-based, HEK293; outline: as §2
[4] = biological target: T3, 11-beta-hydroxysteroid dehydrogenase 1 (Homo sapiens, UniProt P28845); test: Inhibition of human recombinant 11beta-HSD1 expressed in HEK293 cells assessed as inhibition of [1,2,-3H]-cortisone to [3H]cortisol preincubated at 10 uM for 10 mins before substrate addition by scintillation counting; format: cell-based
Outline: (§4)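 Lysates of HEK-293 cells expressing human 11βHSD1, in buffer with 1 mM MgCl2, 250 mM sucrose and 20 mM Tris–HCl pH 7.4, sonicated and used at once. Incubated 10 min at 37 °C with 200 nM [1,2-3H]cortisone and 500 µM NADPH. Stopped with excess unlabeled cortisone/cortisol in methanol, then TLC separation and scintillation counting for substrate conversion. Three independent experiments.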
Target sequence in this assay (P28845 whole entry, looked up): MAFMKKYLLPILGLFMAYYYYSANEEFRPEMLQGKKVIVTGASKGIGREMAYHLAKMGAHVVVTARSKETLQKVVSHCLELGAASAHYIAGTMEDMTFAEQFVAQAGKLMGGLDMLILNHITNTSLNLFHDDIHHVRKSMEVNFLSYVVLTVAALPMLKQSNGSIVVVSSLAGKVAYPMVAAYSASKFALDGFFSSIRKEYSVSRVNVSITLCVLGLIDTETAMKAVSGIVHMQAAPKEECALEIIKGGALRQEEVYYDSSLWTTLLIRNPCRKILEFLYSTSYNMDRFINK

[5] = biological target: T3, 11-beta-hydroxysteroid dehydrogenase 1; test: Inhibition of human recombinant 11beta-HSD1 expressed in HEK293 cells assessed as inhibition of [1,2,-3H]-cortisone to [3H]cortisol preincubated for 10 mins before substrate addition by scintillation counting; format: cell-based; outline: as §4
Target sequence in this assay (P28845 whole entry): as the sequence (P28845 whole entry, looked up) above

[6] = biological target: T4, 11-beta-hydroxysteroid dehydrogenase type 2 (Homo sapiens, UniProt P80365); test: Inhibition of human recombinant 11beta-HSD2 expressed in HEK293 cells assessed as inhibition of [1,2,6,7-3H]-cortisol to [3H]cortisone preincubated for 10 mins before substrate addition by scintillation counting; format: cell-based
T4 sequence (P80365 whole entry): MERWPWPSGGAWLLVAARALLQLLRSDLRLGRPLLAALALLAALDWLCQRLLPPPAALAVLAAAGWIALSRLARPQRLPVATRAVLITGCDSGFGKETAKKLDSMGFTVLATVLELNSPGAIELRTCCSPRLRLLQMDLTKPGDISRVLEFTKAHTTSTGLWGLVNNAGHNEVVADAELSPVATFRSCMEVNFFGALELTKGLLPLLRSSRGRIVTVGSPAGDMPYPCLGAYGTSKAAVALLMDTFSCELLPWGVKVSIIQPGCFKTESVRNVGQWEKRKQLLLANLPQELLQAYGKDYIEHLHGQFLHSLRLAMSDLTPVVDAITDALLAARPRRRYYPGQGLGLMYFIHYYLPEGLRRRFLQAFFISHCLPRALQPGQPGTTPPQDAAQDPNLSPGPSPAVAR

[7] = biological target: T1, Mineralocorticoid receptor; test: as §1; format: cell-based, HEK293; outline: as §2
[8] = biological target: T2, Mineralocorticoid receptor (Homo sapiens); test: as §3; format: cell-based; details: HEK293; outline: as §2

Row | SMILES | inhibition [4] [%] | IC50 [6] [nM] | other results
1 | CC(=O)[C@H]1CC[C@H]2[C@@H]3CCC4=CC(=O)CC[C@]4(C)[C@H]3[C@@H](O)C[C@]12C [11BETA-HYDROXYPROGESTERONE] | > 70 | – | EC50 [1]: 50 nM; inhibition [2]: inactive; EC50 [3]: 14000 nM; IC50 [5]: 1160 nM
2 | CC(=O)[C@H]1CC[C@H]2[C@@H]3CCC4=CC(=O)CC[C@]4(C)[C@H]3[C@@H](N=[N+]=[N-])C[C@]12C [11BETA-AZIDOPROGESTERONE] | – | – | IC50 [7]: 3500 nM; Activity [8]: inactive
3 | CC(=O)[C@H]1CC[C@H]2[C@@H]3CCC4=CC(=O)CC[C@]4(C)[C@H]3[C@@H](NC[C@H]3COC(C)(C)N3C(=O)OC(C)(C)C)C[C@]12C | < 70 | 5850 | –
4 | CC(=O)[C@H]1CC[C@H]2[C@@H]3CCC4=CC(=O)CC[C@]4(C)[C@H]3[C@@H](NC[C@@H](N)C(=O)O)C[C@]12C | – | – | inhibition [2]: inactive; EC50 [3]: 4100 nM
5 | CC(=O)[C@H]1CC[C@H]2[C@@H]3CCC4=CC(=O)CC[C@]4(C)[C@H]3[C@@H](NS(=O)(=O)c3ccccc3[N+](=O)[O-])C[C@]12C | – | – | IC50 [7]: 10900 nM; Activity [8]: inactive
6 | CC(=O)[C@H]1CC[C@H]2[C@@H]3CCC4=CC(=O)CC[C@]4(C)[C@H]3[C@H](O)C[C@]12C | > 70 | – | IC50 [5]: 630 nM

Second part, led by results:

Row | inhibition [4] [%] | IC50 [6] [nM] | SMILES | other results
7 | – | 2690 | CC(=O)[C@H]1CC[C@H]2[C@@H]3CCC4=CC(=O)CC[C@]4(C)[C@H]3[C@@H](NCC(=O)O)C[C@]12C | –
8 | > 70 | 1050 | CCOC(=O)/C(CN[C@H]1C[C@]2(C)[C@@H](C(C)=O)CC[C@H]2[C@@H]2CCC3=CC(=O)CC[C@]3(C)[C@H]21)=N\O | IC50 [5]: 640 nM
9 | < 70 | 4210 | CC(=O)[C@H]1CC[C@H]2[C@@H]3CCC4=CC(=O)CC[C@]4(C)[C@H]3[C@@H](NC[C@@H](CO)NC(=O)OC(C)(C)C)C[C@]12C | –
10 | – | 2410 | CC(=O)[C@H]1CC[C@H]2[C@@H]3CCC4=CC(=O)CC[C@]4(C)[C@H]3[C@@H](NCC(=O)OC(C)(C)C)C[C@]12C | –
11 | – | 2200 | CC(=O)[C@H]1CC[C@H]2[C@@H]3CCC4=CC(=O)CC[C@]4(C)[C@H]3[C@@H](N)C[C@]12C [11BETA-AMINOPROGESTERONE] | –
12 | < 70 | 6760 | CC(=O)[C@H]1CC[C@H]2[C@@H]3CCC4=CC(=O)CC[C@]4(C)[C@H]3[C@@H](NC[C@H](N)C(=O)O)C[C@]12C | –
